{"data": "Assay results from different studies", "HRH2": "Histamine H2 receptor (HRH2, Homo sapiens, UniProt P25021)", "MAL12": "Alpha-glucosidase MAL12 (MAL12, Saccharomyces cerevisiae S288c, UniProt P53341)", "rep main protease": "Replicase polyprotein 1ab, main protease (rep, Severe acute respiratory syndrome coronavirus 2, UniProt P0DTD1)", "ADRA1A": "Alpha-1A adrenergic receptor (ADRA1A, Homo sapiens, UniProt P35348)", "note": "Lines come from different studies, so protocols differ."}
{"SMILES": "CC(C)CC(=O)OC[C@H]1O[C@@](C#N)(c2ccc3c(N)ncnn23)[C@H](O)[C@@H]1O", "target": "HRH2", "effect on": "cell-free assay", "concentration": "20 µM", "quantity": "inhibition", "value": "3%"}
{"SMILES": "CN1C(=O)/C(=N\\Nc2ncc(-c3cc4ccccc4oc3=O)s2)c2cc(Cl)ccc21", "target": "MAL12", "effect on": "enzyme activity", "mode": "inhibitor", "method": "absorbance", "concentration": "100 µM", "quantity": "inhibition", "value": "48.3%"}
{"SMILES": "COc1ccc(-c2cc(=O)c3c(O)cc(OC)cc3o2)cc1", "target": "rep main protease", "effect on": "enzyme activity", "mode": "inhibitor", "concentration": "100 µM", "quantity": "inhibition", "value": "10.6%"}
{"SMILES": "c1cncc([C@@H]2CCCN2)c1", "target": "HRH2", "effect on": "ligand displacement", "concentration": "50 µM", "quantity": "inhibition", "value": "-6.37%"}
{"SMILES": "COc1cc(O)c2c(=O)c(OC)c(-c3ccccc3)oc2c1", "target": "rep main protease", "effect on": "enzyme activity", "mode": "inhibitor", "concentration": "10 µM", "quantity": "inhibition", "value": "3.04%"}
{"SMILES": "COc1cc2c3c(c1OC)-c1c(cccc1OC)CC3N(C)CC2 (racemic)", "target": "ADRA1A", "effect on": "ligand displacement", "method": "radioligand", "concentration": "10 µM", "quantity": "inhibition", "value": "65%"}
{"SMILES": "CN1C(=S)N(c2ccccc2)C(=O)/C1=C1/C(=O)N(C)c2ccc(Cl)cc21", "target": "MAL12", "effect on": "enzyme activity", "mode": "inhibitor", "method": "absorbance", "concentration": "200 µM", "quantity": "inhibition", "value": "54.2%"}
{"SMILES": "CCOC(=O)Cc1c2c3c(cc(OC)c(OC)c3c3cc(OC)c(OC)cc13)CCN2C", "target": "ADRA1A", "effect on": "ligand displacement", "method": "radioligand", "concentration": "10 µM", "quantity": "inhibition", "value": "13%"}
{"SMILES": "COc1cc(O)c2c(=O)c(OC)c(-c3ccc(OC)c(OC)c3)oc2c1", "target": "rep main protease", "effect on": "enzyme activity", "mode": "inhibitor", "concentration": "10 µM", "quantity": "inhibition", "value": "5.84%"}
{"SMILES": "O=c1c(O)c(-c2ccc(O)cc2)oc2c(O)c(O)cc(O)c12", "target": "rep main protease", "effect on": "enzyme activity", "mode": "inhibitor", "quantity": "kinact/KI", "value": "20.3 M⁻¹ s⁻¹"}
{"SMILES": "[2H]c1c([2H])c([C@]2([2H])CCCN2C(=O)C(C)(C)Oc2ccc3cn[nH]c3c2)c([2H])c([2H])c1C([2H])([2H])[2H]", "target": "Homeodomain-interacting protein kinase 4 (HIPK4, Homo sapiens, UniProt Q8NE63)", "effect on": "binding", "method": "competition with immobilised ligand", "concentration": "1 µM", "quantity": "remaining binding", "value": "59%"}
{"SMILES": "O=c1c(O)c(-c2cc(O)c(O)c(O)c2)oc2cc(O)cc(O)c12", "target": "rep main protease", "effect on": "enzyme activity", "mode": "inhibitor", "concentration": "100 µM", "quantity": "inhibition", "value": "100%"}
{"SMILES": "C[C@H]1O[C@H](O[C@H]2[C@H](O)[C@@H](O)[C@@H](O[C@H]3[C@H](O)[C@@H](O)C(O)O[C@@H]3CO)O[C@@H]2CO)[C@H](O)[C@@H](O)[C@@H]1N[C@H]1C=C(CO)[C@@H](O)[C@H](O)[C@H]1O (stereo partly drawn)", "target": "MAL12", "effect on": "enzyme activity", "mode": "inhibitor", "method": "absorbance", "concentration": "774.5 µM", "quantity": "inhibition", "value": "63.9%"}
{"SMILES": "COc1cc2c(cc1OC)-c1c(OC)c(OC)cc3c1[C@H](C2)N(C)CC3", "target": "ADRA1A", "effect on": "ligand displacement", "method": "radioligand", "concentration": "10 µM", "quantity": "inhibition", "value": "82%"}
{"SMILES": "O=C(O[C@@H]1Cc2c(O)cc(O)cc2O[C@@H]1c1ccc(O)c(O)c1)c1cc(O)c(O)c(O)c1", "target": "rep main protease", "effect on": "enzyme activity", "mode": "inhibitor", "quantity": "kinact", "value": "1.83e-05 s⁻¹"}
{"SMILES": "CN1CCC[C@H]1c1cccnc1", "target": "HRH2", "effect on": "ligand displacement", "concentration": "50 µM", "quantity": "inhibition", "value": "3.47%"}
{"SMILES": "CCc1ccc(N2C(=O)/C(=C3/C(=O)N(C)c4ccc(Cl)cc43)NC2=S)cc1", "target": "MAL12", "effect on": "enzyme activity", "mode": "inhibitor", "method": "absorbance", "concentration": "25 µM", "quantity": "inhibition", "value": "14.6%"}
{"SMILES": "O=C(O)c1cc(O)c(O)c(O)c1", "target": "rep main protease", "effect on": "enzyme activity", "mode": "inhibitor", "quantity": "kinact/KI", "value": "205 M⁻¹ s⁻¹"}
